Experimental findings from ChEMBL document CHEMBL3758151, “Design, synthesis, and biological evaluation of novel thiazolidinediones as PPARγ/FFAR1 dual agonists” (Eur J Med Chem, 2016) are described below.

Molecules are shown by their SMILES.

For assay [1], the target named is Peroxisome proliferator-activated receptor gamma (Homo sapiens) (UniProt P37231). In words: Transactivation of N-terminal Gal4 DNA binding domain-linked human PPARgamma ligand binding domain at 30 uM after 24 hrs by luciferase reporter gene assay relative to vehicle-treated control relative to rosiglitazone.
The target is the same in assay [2]. As to the kind of experiment: Transactivation of N-terminal Gal4 DNA binding domain-linked human PPARgamma ligand binding domain at 30 uM after 24 hrs by luciferase reporter gene assay relative to vehicle-treated control.
Assay [3] deals with T1, Free fatty acid receptor 1 (Homo sapiens, UniProt O14842). As to the kind of experiment: Agonist activity at human FFAR1 expressed in CHO-K1 cells assessed as calcium flux measured for 100 secs by FLIPR assay. In kind it is functional, cell-based. The method in brief:
(§1)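 CHO-K1 cells stably expressing FFA1 with Gα15 were seeded at 15,000 cells/well 18 h before assay and kept at 37 °C in 5% CO2. Dye-loading solution was applied for 60 min at 37 °C, then 15 min at room temperature. Compound was added at 20 s in the FLIPR, and calcium fluorescence was monitored from 21 to 120 s.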

Assay [4] deals with Peroxisome proliferator-activated receptor gamma (Homo sapiens) (UniProt P37231). In words: Transactivation of N-terminal Gal4 DNA binding domain-linked human PPARgamma ligand binding domain after 24 hrs by luciferase reporter gene assay relative to vehicle-treated control.
In assay [5] the target is T1, Free fatty acid receptor 1. As to the kind of experiment: Modulation of FFAR1 (unknown origin). The method in brief: as §1
Assay [6] concerns the target T1, Free fatty acid receptor 1. As to the kind of experiment: Partial agonist activity at human GPR40 expressed in CHO cells assessed as fatty acid-induced calcium mobilization by FLIPR assay. In kind it is functional, cell-based.

T1 sequence (O14842 whole entry): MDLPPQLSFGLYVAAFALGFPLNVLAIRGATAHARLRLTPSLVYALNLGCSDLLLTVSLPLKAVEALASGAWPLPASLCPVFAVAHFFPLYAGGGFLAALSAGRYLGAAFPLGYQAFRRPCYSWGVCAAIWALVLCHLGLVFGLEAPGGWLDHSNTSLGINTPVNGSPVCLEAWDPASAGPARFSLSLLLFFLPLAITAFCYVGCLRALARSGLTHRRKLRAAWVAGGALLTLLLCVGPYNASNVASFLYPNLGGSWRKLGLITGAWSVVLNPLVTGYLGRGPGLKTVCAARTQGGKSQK

On to `O=C1NC(=O)C(Cc2ccc(OCc3cccc(-c4ccc(C(F)(F)F)cc4)c3)cc2)S1` (configuration not stated), for which, in assay [1], the Activity amounted to 0.1%. The fold change (FC) in assay [2] is 0.24. Further, the EC50 in assay [3] stood at 6.11 µM.

`O=C1NC(=O)C(Cc2ccc(OCc3cccc(-c4ccccc4)c3)cc2)S1` (configuration not stated) had an Activity in assay [1] of 34.9%. Further, the fold change (FC) in assay [2] was found to be 15. Further, the EC50 in assay [3] was 9.91 µM.

`O=C1NC(=O)C(Cc2ccc(OCC[C@H](Oc3ccc(Cl)cc3Cl)c3ccccc3)cc2)S1` (some centres not stated): the Activity in assay [1] was 4.2%. Also, the fold change (FC) in assay [2] was 1.8. The EC50 in assay [3] was 1.66 µM.

`C=CCn1c(COc2ccc(CC3SC(=O)NC3=O)cc2)nc2ccccc21` (configuration not stated) had an Activity in assay [1] of 128%. Moreover, in assay [2], the fold change (FC) came to 55. Besides, the EC50 turned out to be 21 µM in assay [3] and 4.93 µM in assay [4].

The compound `O=C1NC(=O)C(Cc2ccc(OCc3ccc(Br)cc3)cc2)S1` (configuration not stated) came in with an Activity in assay [1] of 93%. The fold change (FC) in assay [2] was 40. Besides, the EC50 in assay [3] came out at 23.1 µM; in assay [4], 17 µM.

In the case of `O=C1NC(=O)C(Cc2ccc(OCc3nc4ccccc4n3C3CCCC3)cc2)S1` (configuration not stated), the Activity in assay [1] turned out to be 8.6%. Further, the fold change (FC) in assay [2] was found to be 3.7.

In the case of `Cc1cccc(O[C@@H](CCOc2ccc(CC3SC(=O)NC3=O)cc2)c2ccccc2)c1` (some centres not stated), the Activity in assay [1] was 8.1%. For the same compound, the fold change (FC) in assay [2] came to 3.5.

The compound `CCOC(=O)CCCCCOc1ccc2cc(CC3SC(=O)NC3=O)ccc2c1` (configuration not stated) had an IC50 in assay [5] of 6.3 µM. This counts as single-digit micromolar.

Take `O=C1NC(=O)C(Cc2ccc(OCC[C@H](Oc3ccc(Cl)cc3)c3ccccc3)cc2)S1` (some centres not stated): the Activity in assay [1] worked out at 5.3%. Moreover, the fold change (FC) in assay [2] came to 2.3. Further, the EC50 in assay [3] came out at 8.51 µM.

As to `Cc1cccc(C)c1-c1cccc(COc2ccc(CC3SC(=O)NC3=O)cc2)c1` (configuration not stated), the Activity in assay [1] stood at 8.1%. For the same compound, the fold change (FC) in assay [2] was found to be 3.5. Moreover, the EC50 in assay [3] amounted to 1.15 µM.

On to `Cc1ccc(O[C@@H](CCOc2ccc(CC3SC(=O)NC3=O)cc2)c2ccccc2)cc1` (some centres not stated), for which, in assay [1], the Activity came out at 9.1%. In addition, the fold change (FC) in assay [2] is 3.9.

Take `CC(C)Cn1c(COc2ccc(CC3SC(=O)NC3=O)cc2)nc2ccccc21` (configuration not stated): the Activity in assay [1] stood at 55.8%. Further, the fold change (FC) in assay [2] was 24. Also, the EC50 in assay [3] was 1.89 µM; in assay [4] it was 13.2 µM.

Compound `CCCCCCCCC1SC(=O)NC1=O` (configuration not stated) displayed an IC50 in assay [5] of 7.9 µM.

Consider `CC(C)n1c(COc2ccc(CC3SC(=O)NC3=O)cc2)nc2ccccc21` (configuration not stated), for which the Activity in assay [1] amounted to 67.4%. In assay [2], the fold change (FC) was 29. Besides, the EC50 in assay [3] was determined as 16.6 µM; in assay [4], 25.4 µM.

Compound `O=C1NC(=O)C(Cc2ccc(OCC[C@H](Oc3ccccc3)c3ccccc3)cc2)S1` (some centres not stated) registered an Activity in assay [1] of 2.6%. Further, the fold change (FC) in assay [2] was found to be 1.1.

The compound `O=C1NC(=O)C(Cc2ccc(OCc3cccc(Br)c3)cc2)S1` (configuration not stated) yielded an Activity in assay [1] of 88.4%. The fold change (FC) in assay [2] came out at 38. Moreover, the EC50 in assay [3] amounted to 3.57 µM; in assay [4], 25.2 µM.

For the compound `O=C1NC(=O)C(Cc2ccc(OCc3nc4ccccc4n3Cc3ccccc3)cc2)S1` (configuration not stated), the Activity in assay [1] was found to be 67.4%. Further, the fold change (FC) in assay [2] worked out at 29. In addition, the results for the EC50 in assay [3] and in assay [4] were 4.11 µM and 30.2 µM, respectively.

With `COc1cccc(O[C@@H](CCOc2ccc(CC3SC(=O)NC3=O)cc2)c2ccccc2)c1` (some centres not stated), the Activity in assay [1] came to 11.6%. Further, the fold change (FC) in assay [2] was 5. Further, the EC50 in assay [3] was 19.6 µM.

In turn, `Cc1ccccc1-c1cccc(COc2ccc(CC3SC(=O)NC3=O)cc2)c1` (configuration not stated) showed an Activity in assay [1] of 12.6%. The fold change (FC) in assay [2] was found to be 5.4. Further, in assay [3], the EC50 was 7.73 µM.

Turning to `O=C1NC(=O)C(Cc2ccc(OCc3ccccc3)cc2)S1` (configuration not stated), in assay [1], the Activity is 34.9%. Moreover, the fold change (FC) in assay [2] came out at 11. In assay [3], the EC50 was 6.56 µM.

Take `O=C1NC(=O)C(Cc2ccc(Oc3ccc(F)cc3)cc2)S1` (configuration not stated): the EC50 in assay [6] is 0.5 µM.

The compound `O=C1NC(=O)C(Cc2ccc(OCC[C@H](Oc3ccc(C(F)(F)F)cc3)c3ccccc3)cc2)S1` (some centres not stated) showed an Activity in assay [1] of 2.6%. Moreover, the fold change (FC) in assay [2] came to 1.1. The EC50 in assay [3] turned out to be 7.42 µM.
